Experimental data from ChEMBL document CHEMBL3616378 (J Med Chem, 2015).

Assays:
Rattus norvegicus [1] = experiment: Toxicity in Sprague-Dawley rat assessed as impairment of neuromuscular coordination at 3 mg/kg, ip after 1 to 3 hrs by rotarod test; format: organism-based; conditions: in vivo
[2] = Half life in Sprague-Dawley rat at 1 mg/kg, ip; format: ADME, organism-based; conditions: in vivo
Procedure, shortened: (§1)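 Fasted male Sprague–Dawley rats (~250 g) received a single dose of compound dissolved in water and adjusted to pH 7–7.5 with NaOH, given iv, by oral gavage or ip. Serial blood samples (11–12 per rat) were drawn from a jugular vein catheter into EDTA and kept frozen. Plasma was mixed with methanol:water (1:1) containing an analogue internal standard for analysis. Mean plasma parameters are reported.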

[3] = Tmax in Sprague-Dawley rat at 5 mg/kg, po; format: ADME, organism-based; conditions: in vivo
Procedure, shortened: (§2)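 Compound dissolved in water, pH adjusted to 7–7.5 with NaOH; single dose to fasted male Sprague–Dawley rats (~250 g) by oral gavage, intravenous or intraperitoneal route. Serial blood (11–12 samples per rat) from jugular vein catheter into EDTA tubes, centrifuged, frozen; 25 µL plasma mixed with methanol:water (1:1) containing analogue internal standard.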

[4] = AUC (0 to 24 hrs) in Sprague-Dawley rat at 1 mg/kg, ip; format: ADME, organism-based; parameters: dose 1 mg/kg, time < 24 hr, route intraperitoneal; conditions: in vivo; procedure, shortened: as §1
[5] = target: T1, Metabotropic glutamate receptor 2 (Homo sapiens, UniProt Q14416); experiment: Displacement of [3H]-459477 from human recombinant mGlu2 receptor expressed in AV12 cells after 90 mins by liquid scintillation counting; format: cell-based
T1 sequence (Q14416 whole entry): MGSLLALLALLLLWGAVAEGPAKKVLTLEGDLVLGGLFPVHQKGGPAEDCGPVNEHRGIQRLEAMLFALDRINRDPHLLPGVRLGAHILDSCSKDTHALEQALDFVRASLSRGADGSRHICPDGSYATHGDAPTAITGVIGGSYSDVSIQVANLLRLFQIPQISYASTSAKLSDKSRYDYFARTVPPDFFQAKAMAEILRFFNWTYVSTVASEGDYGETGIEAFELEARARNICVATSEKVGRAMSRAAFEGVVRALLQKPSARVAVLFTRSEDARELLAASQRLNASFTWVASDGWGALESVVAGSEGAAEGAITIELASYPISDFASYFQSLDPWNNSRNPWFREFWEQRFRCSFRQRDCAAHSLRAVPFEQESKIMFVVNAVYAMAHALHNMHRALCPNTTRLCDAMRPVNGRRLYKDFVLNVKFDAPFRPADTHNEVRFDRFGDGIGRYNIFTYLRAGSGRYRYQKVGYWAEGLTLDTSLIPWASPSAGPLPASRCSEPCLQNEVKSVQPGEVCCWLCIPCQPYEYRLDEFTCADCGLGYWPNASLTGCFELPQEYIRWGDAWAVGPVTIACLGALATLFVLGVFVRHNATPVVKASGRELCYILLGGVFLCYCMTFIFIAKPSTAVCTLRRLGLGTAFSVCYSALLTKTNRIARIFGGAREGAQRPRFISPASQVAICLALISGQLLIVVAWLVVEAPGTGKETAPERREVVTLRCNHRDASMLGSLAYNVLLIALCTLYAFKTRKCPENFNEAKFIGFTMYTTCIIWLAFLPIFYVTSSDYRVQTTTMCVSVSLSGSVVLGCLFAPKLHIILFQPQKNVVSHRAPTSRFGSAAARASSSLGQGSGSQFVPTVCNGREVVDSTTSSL

[6] = target: T2, Metabotropic glutamate receptor 1 (Homo sapiens, UniProt Q13255); experiment: Agonist activity at human recombinant mGlu1 receptor expressed in AV12 cells assessed as stimulation of Ca2+ mobilization after 1 hr by FLIPR assay; format: functional, cell-based
T2 sequence (Q13255 whole entry): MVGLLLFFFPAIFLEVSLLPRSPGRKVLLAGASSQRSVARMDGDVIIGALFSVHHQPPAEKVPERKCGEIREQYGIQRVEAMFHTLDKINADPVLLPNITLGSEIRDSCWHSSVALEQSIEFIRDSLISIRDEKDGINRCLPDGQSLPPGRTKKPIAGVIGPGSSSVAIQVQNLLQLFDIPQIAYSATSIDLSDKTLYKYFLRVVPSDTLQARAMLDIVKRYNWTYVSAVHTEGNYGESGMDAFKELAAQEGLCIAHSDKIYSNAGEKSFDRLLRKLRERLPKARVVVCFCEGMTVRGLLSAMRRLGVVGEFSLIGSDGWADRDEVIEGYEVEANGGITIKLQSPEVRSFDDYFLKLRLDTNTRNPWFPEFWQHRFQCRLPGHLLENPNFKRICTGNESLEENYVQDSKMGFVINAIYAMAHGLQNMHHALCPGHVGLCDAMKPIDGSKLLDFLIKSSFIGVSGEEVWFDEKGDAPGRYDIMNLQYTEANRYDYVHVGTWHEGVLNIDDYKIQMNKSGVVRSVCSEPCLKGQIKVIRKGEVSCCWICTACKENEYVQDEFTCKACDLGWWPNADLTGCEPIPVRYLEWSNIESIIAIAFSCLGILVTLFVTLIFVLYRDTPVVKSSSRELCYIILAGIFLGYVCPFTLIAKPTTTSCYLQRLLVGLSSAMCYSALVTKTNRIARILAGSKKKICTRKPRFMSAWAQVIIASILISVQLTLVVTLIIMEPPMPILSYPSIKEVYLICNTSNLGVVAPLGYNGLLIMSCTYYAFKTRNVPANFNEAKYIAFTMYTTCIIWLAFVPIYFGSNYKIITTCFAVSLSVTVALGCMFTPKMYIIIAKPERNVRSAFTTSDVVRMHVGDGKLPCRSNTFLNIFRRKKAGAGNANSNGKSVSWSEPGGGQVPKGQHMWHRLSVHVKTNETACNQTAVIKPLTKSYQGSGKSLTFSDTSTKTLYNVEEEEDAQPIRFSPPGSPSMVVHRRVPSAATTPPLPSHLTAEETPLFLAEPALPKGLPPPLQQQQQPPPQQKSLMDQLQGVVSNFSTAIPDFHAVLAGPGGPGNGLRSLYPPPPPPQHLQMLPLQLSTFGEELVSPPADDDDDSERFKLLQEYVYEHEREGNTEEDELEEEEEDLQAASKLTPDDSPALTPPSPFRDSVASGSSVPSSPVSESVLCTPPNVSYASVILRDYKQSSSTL

CYP2C9 = CYP2C9 (Homo sapiens, UniProt P11712); experiment: Inhibition of human CYP2C9 at 10 uM; format: ADME
Sequence of CYP2C9 (P11712 whole entry, canonical isoform): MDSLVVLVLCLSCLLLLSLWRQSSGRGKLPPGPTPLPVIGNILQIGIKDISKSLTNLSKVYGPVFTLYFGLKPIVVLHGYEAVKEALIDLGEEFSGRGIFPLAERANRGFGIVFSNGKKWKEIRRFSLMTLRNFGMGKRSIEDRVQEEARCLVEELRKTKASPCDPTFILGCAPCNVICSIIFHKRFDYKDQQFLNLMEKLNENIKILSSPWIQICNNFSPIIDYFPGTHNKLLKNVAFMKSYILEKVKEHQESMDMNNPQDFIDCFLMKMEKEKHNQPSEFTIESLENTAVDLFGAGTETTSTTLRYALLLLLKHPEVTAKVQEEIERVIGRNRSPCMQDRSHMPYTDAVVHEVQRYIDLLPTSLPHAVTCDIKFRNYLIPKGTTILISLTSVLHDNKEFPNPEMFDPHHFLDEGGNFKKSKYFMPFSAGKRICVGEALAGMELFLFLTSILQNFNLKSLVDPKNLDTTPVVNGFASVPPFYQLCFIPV
Procedure, shortened: (§3)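 Inhibition of human CYP isoforms was measured with the compound tested at 10 µM.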

[7] = Plasma concentration in Sprague-Dawley rat at 1 mg/kg, ip after 4 hrs; format: ADME, organism-based
Procedure, shortened: (§4)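 Separate experiment: single ip doses of 1, 3 and 10 mg/kg to rats, compound in water adjusted to pH 7–7.5 with NaOH; plasma (with csf) sampled at 0.5, 1 and 4 h; mean plasma concentrations ± SEM reported.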

[8] = Bioavailability in Sprague-Dawley rat at 1 mg/kg, ip; format: ADME, organism-based; conditions: in vivo; procedure, shortened: as §1
[9] = Drug level in Sprague-Dawley rat cerebrospinal fluid at 3 mg/kg, ip after 1 hr; format: ADME, organism-based; conditions: read-out: Drug uptake
Procedure, shortened: (§5)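 Male Sprague–Dawley rats received single ip doses of 1, 3 or 10 mg/kg. Cerebrospinal fluid and plasma levels were determined at 0.5, 1 and 4 h. Mean csf concentration (nM ± SEM) is reported.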

[10] = Drug level in Sprague-Dawley rat cerebrospinal fluid at 3 mg/kg, ip after 0.5 hrs; format: ADME, organism-based; conditions: read-out: Drug uptake; procedure, shortened: as §5
[11] = Bioavailability in Sprague-Dawley rat at 3 mg/kg, ip; format: ADME, organism-based; conditions: in vivo; procedure, shortened: as §1
[12] = target: T3, Metabotropic glutamate receptor 8 (Homo sapiens, UniProt O00222); experiment: Agonist activity at human recombinant mGlu8 receptor expressed in AV12 cells assessed as inhibition of forskolin-stimulated cAMP production after 1 hr by fluorescence assay; format: functional, cell-based
T3 sequence (O00222 whole entry): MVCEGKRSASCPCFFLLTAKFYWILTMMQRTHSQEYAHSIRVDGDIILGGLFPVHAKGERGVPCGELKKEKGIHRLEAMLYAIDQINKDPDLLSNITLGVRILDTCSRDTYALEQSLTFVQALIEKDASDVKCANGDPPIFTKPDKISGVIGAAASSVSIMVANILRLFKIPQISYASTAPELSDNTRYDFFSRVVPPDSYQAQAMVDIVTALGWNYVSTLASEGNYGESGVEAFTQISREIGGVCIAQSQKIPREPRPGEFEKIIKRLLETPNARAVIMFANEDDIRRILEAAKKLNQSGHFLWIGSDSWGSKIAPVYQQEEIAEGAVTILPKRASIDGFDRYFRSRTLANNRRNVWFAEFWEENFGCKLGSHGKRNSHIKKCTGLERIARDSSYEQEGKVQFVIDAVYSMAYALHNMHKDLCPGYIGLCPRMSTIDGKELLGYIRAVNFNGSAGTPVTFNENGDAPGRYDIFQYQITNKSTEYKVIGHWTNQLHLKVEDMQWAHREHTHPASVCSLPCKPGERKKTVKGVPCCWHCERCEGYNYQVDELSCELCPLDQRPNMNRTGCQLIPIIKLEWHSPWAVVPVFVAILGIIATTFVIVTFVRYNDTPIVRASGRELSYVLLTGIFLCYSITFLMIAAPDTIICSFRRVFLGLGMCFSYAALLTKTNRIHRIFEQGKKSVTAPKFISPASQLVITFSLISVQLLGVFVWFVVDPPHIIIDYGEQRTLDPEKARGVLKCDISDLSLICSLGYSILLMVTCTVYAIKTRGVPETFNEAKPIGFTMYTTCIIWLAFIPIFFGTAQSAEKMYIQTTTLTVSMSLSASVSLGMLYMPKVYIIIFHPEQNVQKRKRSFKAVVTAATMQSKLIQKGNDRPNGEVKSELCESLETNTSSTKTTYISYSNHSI

[13] = Plasma concentration in Sprague-Dawley rat at 1 mg/kg, ip after 0.5 hrs; format: ADME, organism-based; procedure, shortened: as §4
[14] = Metabolic stability of the compound in rat hepatocytes assessed as loss of compound at 2 uM; format: ADME, cell-based, Hepatocyte; conditions: read-out: Drug degradation
Procedure, shortened: (§6)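 Hepatocytes from mouse, rat, dog and human; compound tested at 2 µM; percent loss of parent compound measured.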

[15] = Aqueous solubility of the compound at pH 7.4; format: physicochemical
[16] = Drug level in Sprague-Dawley rat cerebrospinal fluid at 3 mg/kg, ip after 4 hrs; format: ADME, organism-based; conditions: read-out: Drug uptake; procedure, shortened: as §5
[17] = Half life in Sprague-Dawley rat at 10 mg/kg, ip; format: ADME, organism-based; conditions: in vivo; procedure, shortened: as §1
[18] = Plasma concentration in Sprague-Dawley rat at 10 mg/kg, ip after 0.5 hrs; format: ADME, organism-based; procedure, shortened: as §4
[19] = Bioavailability in Sprague-Dawley rat at 10 mg/kg, ip; format: ADME, organism-based; conditions: in vivo; procedure, shortened: as §1
[20] = target: Metabotropic glutamate receptor 7 (Homo sapiens, UniProt Q14831); experiment: Agonist activity at human recombinant mGlu7 receptor expressed in AV12 cells assessed as stimulation of Ca2+ mobilization after 1 hr by FLIPR assay; format: functional, cell-based
[21] = target: T3, Metabotropic glutamate receptor 8; experiment: Agonist activity at human recombinant mGlu8 receptor expressed in AV12 cells assessed as stimulation of Ca2+ mobilization after 1.5 hrs by FLIPR assay; format: functional, cell-based
[22] = Oral bioavailability in Sprague-Dawley rat at 5 mg/kg; format: ADME, organism-based; conditions: in vivo; procedure, shortened: as §2
[23] = Tmax in Sprague-Dawley rat at 1 mg/kg, ip; format: ADME, organism-based; conditions: in vivo; procedure, shortened: as §2
[24] = Cmax in Sprague-Dawley rat at 1 mg/kg, ip; format: ADME, organism-based; parameters: dose 1 mg/kg, route intraperitoneal; conditions: in vivo; procedure, shortened: as §1
[25] = Fraction unbound in rat plasma; format: ADME, cell-free
[26] = target: Metabotropic glutamate receptor 3 (Homo sapiens, UniProt Q14832, D279E/Q306L); experiment: Agonist activity at human recombinant mGlu3 receptor D279E and Q306L mutant expressed in AV12 cells assessed as stimulation of Ca2+ mobilization after 1 hr by FLIPR assay; format: functional, cell-based
Sequence of Metabotropic glutamate receptor 3 (Q14832 23-879 D279E/Q306L limits assumed): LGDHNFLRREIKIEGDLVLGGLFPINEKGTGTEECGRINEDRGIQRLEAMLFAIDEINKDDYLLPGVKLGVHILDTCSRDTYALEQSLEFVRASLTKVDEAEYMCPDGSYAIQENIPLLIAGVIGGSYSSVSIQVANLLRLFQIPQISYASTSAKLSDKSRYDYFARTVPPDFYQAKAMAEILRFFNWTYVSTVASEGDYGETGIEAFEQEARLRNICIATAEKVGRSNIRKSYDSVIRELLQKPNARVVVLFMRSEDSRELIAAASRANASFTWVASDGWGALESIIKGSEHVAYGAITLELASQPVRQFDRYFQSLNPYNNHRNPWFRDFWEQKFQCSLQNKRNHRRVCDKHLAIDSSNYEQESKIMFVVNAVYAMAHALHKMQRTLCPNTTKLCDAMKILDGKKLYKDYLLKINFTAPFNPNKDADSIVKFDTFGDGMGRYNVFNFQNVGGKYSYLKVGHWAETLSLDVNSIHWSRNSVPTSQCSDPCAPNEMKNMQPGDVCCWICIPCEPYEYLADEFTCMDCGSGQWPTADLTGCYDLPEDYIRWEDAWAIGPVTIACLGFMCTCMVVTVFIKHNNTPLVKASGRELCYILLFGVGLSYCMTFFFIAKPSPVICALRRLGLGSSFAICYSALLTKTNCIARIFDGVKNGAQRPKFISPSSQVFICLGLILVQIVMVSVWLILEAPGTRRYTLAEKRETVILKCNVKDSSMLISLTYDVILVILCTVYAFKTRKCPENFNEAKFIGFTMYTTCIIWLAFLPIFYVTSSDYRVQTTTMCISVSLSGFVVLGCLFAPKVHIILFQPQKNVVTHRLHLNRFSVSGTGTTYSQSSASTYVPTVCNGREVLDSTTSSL

[27] = Metabolic stability of the compound in human hepatocytes assessed as loss of compound at 2 uM; format: ADME, cell-based, Hepatocyte; conditions: read-out: Drug degradation; procedure, shortened: as §6
[28] = Half life in Sprague-Dawley rat at 3 mg/kg, ip; format: ADME, organism-based; conditions: in vivo; procedure, shortened: as §1
[29] = Volume of distribution at steady state in Sprague-Dawley rat at 1 mg/kg, iv; format: ADME, organism-based; conditions: in vivo, read-out: Vdss; procedure, shortened: as §2
[30] = target: T1, Metabotropic glutamate receptor 2; experiment: Agonist activity at human recombinant mGlu2 receptor expressed in AV12 cells assessed as stimulation of Ca2+ mobilization after 1 hr by FLIPR assay; format: functional, cell-based
Rattus norvegicus [31] = organism: Rattus norvegicus; experiment: Toxicity in Sprague-Dawley rat assessed as impairment of neuromuscular coordination at 300 nM of cerebrospinal fluid concentration by rotarod test; format: organism-based; conditions: in vivo, 0.3 µM
[32] = Cmax in Sprague-Dawley rat at 3 mg/kg, ip; format: ADME, organism-based; parameters: dose 3 mg/kg, route intraperitoneal; conditions: in vivo; procedure, shortened: as §1
[33] = AUC (0 to 24 hrs) in Sprague-Dawley rat at 1 mg/kg, iv; format: ADME, organism-based; parameters: time < 24 hr, dose 1 mg/kg, route intravenous; conditions: in vivo; procedure, shortened: as §1
CYP3A4 = CYP3A4 (Homo sapiens, UniProt P08684); experiment: Inhibition of human CYP3A4 at 10 uM; format: ADME; procedure, shortened: as §3
Sequence of CYP3A4 (P08684 whole entry): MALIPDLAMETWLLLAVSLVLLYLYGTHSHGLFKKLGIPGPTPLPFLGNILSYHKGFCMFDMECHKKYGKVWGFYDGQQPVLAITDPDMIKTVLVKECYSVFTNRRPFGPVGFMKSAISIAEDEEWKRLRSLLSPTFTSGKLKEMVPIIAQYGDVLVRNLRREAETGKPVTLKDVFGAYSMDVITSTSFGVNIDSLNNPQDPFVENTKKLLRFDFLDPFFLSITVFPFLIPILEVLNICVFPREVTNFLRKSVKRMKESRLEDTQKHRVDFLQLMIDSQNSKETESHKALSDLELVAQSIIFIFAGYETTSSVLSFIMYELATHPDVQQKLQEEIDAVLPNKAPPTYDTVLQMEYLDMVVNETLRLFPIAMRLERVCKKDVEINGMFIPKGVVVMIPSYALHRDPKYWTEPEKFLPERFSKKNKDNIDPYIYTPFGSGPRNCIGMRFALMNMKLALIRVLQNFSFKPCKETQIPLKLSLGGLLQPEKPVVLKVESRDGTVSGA

[34] = Half life in Sprague-Dawley rat at 5 mg/kg, po; format: ADME, organism-based; conditions: in vivo; procedure, shortened: as §1
[35] = Metabolic stability of the compound in dog hepatocytes assessed as loss of compound at 2 uM; format: ADME, cell-based, Canis lupus familiaris, Hepatocyte; conditions: read-out: Drug degradation; procedure, shortened: as §6
[36] = AUC (0 to 24 hrs) in Sprague-Dawley rat at 5 mg/kg, po; format: ADME, organism-based; parameters: time < 24 hr, dose 5 mg/kg, route oral; conditions: in vivo; procedure, shortened: as §1
[37] = target: T1, Metabotropic glutamate receptor 2; experiment: Agonist activity at human recombinant mGlu2 receptor expressed in AV12 cells assessed as inhibition of forskolin-stimulated cAMP production after 20 min by fluorescence assay
[38] = target: T2, Metabotropic glutamate receptor 1; experiment: Antagonist activity at human recombinant mGlu1 receptor expressed in AV12 cells assessed as inhibition of glutamate-stimulated Ca2+ mobilization after 1 hr by FLIPR assay; format: functional, cell-based
Rattus norvegicus [39] = experiment: Toxicity in Sprague-Dawley rat assessed as impairment of neuromuscular coordination at 10 mg/kg, ip after 2 to 3 hrs by rotarod test; format: organism-based; conditions: in vivo
[40] = Drug level in Sprague-Dawley rat cerebrospinal fluid at 1 mg/kg, ip after 1 hr; format: ADME, organism-based; conditions: read-out: Drug uptake; procedure, shortened: as §5

half-life [2]: 1.2 h
Tmax [3]: 0.5 h
AUC(0-t) at 24 h [4]: 6.01 µM·h
Ki [5]: 144 nM
EC50 [6]: > 25000 nM
inhibition at 10 µM (CYP2C9): < 10%
concentration at 4 h [7]: 314 nM
bioavailability [8]: 122%
concentration at 1 h [9]: 86.4 nM
concentration at 0.5 h [10]: 97.3 nM
bioavailability [11]: 73%
EC50 [12]: 10100 nM
concentration at 0.5 h [13]: 6000 nM
metabolised at 2 µM [14]: < 10%
solubility [15]: > 100 µM
concentration at 4 h [16]: 27.5 nM
half-life [17]: 5.2 h
concentration at 0.5 h [18]: 40100 nM
bioavailability [19]: 88%
EC50 [20]: > 25000 nM
EC50 [21]: > 25000 nM
bioavailability [22]: 4%
Tmax [23]: 0.4 h
Cmax [24]: 4920 nM
fraction unbound [25]: > 0.98
EC50 [26]: 1170 nM
metabolised at 2 µM [27]: < 10%
half-life [28]: 3.2 h
Vd [29]: 1.01 L/kg
EC50 [30]: 21.1 nM
Cmax [32]: 8050 nM
AUC(0-t) at 24 h [33]: 4.91 µM·h
inhibition at 10 µM (CYP3A4): < 10%
half-life [34]: 3.7 h
metabolised at 2 µM [35]: < 10%
AUC(0-t) at 24 h [36]: 1.01 µM·h
EC50 [37]: 5.6 nM
IC50 [38]: > 12500 nM
concentration at 1 h [40]: 39.9 nM
SMILES: N[C@@]1(C(=O)O)C[C@@H](Sc2nc[nH]n2)[C@H]2[C@H](C(=O)O)[C@H]21
Activity (Rattus norvegicus [1]): Non-toxic
Activity (Rattus norvegicus [31]): Toxic
Activity (Rattus norvegicus [39]): Non-toxic
